# DENV2 CPE rescue: protects cells from dengue virus 2 cytopathic effect | actives 1.7% (n = 350,000) | DENV2-infected cells, cytopathic effect rescue, plate reader | AID 651640 | CPE inhibition, % at 9.99 µM; in the data active = CPE inhibition above about 20%, passing the limit was not always enough; inconclusive = no clear call, values can overlap the other calls; tested in BHK-21 cells;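 note: 0% = median of neutral control wells and 100% = median of positive control wells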
# miR122 inh: blocks miR-122 activity in Huh7 sensor cells. activation (reporter increase), % at 12.5 µM. AID 602342. Huh7 miR-122 Renilla luciferase sensor, 48 h; neutral wells = 0, positive control = 100. actives 0.3% (n = 340,000);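 active = mean replicate activation score at least 90 and every replicate individually at or above 90; inconclusive = only one of the two criteria met; inactive = neither criterion met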;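 note: higher luciferase means less miR-122 activity so hits act as miR-122 inhibitors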
# F508del corr: CFTR F508del correction in bronchial cells. CFBE cells, YFP halide quenching; stimulated with forskolin plus potentiator P3; % fluorescence drop versus neutral controls. activity (quench increase), % at 7.58 µM. actives 0.36% (n = 350,000). AID 720511;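 active = mean added fluorescence quench of at least 8% versus neutral control, with both replicates also reaching 8%; inconclusive = only one of the mean or replicate conditions met; inactive = mean below 8% and not both replicates reaching 8%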;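 note: cells transiently co-express mutant CFTR-F508del with the halide-sensitive YFP; corrector assay measuring rescue of mutant channel to the surface after 24 h compound exposure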
# ERAP1 HTS inh: blocks human ERAP1 aminopeptidase activity | Q9NZ08 | recombinant ERAP1, Leu-AMC fluorescence, 60 min | inhibition, % at 10.7 µM | actives 0.15% (n = 340,000);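 active = mean replicate inhibition of at least 30%, or all replicates individually reaching that 30% level; inactive = mean below 30% and not every replicate reaching it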;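 note: 0% = neutral control wells and 100% = L-leucinethiol positive control wells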
# GSIS activator: GLuc luminescence reporter in INS-1E cells, primary screen for activators of glucose-dependent secretion of insulin; INS-1E GLuc reporter insulin secretion, 2-3 h; activation, % at 16.6 µM; actives 0.61% (n = 370,000); AID 743287;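 active = lowest replicate activation of at least 40%, so every replicate reaches that level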;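 note: 0% = median of neutral control wells and 100% = median of IBMX positive control wells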
# E-selectin induc: E-selectin induction on HUVECs | P16581 | HUVEC E-selectin immunofluorescence imaging; normalized: neutral wells 0, TNF-alpha wells 100 | activation, % at 7.58 µM | actives 0.37% (n = 260,000) | AID 686992;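 active = mean E-selectin-positive cell signal at least 10% of the positive control, reached in at least 60% of replicates, without over 20% cell loss; inconclusive = no rule given, readout overlaps actives, possibly toxicity-flagged; inactive = the rest, including those meeting only one limit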
# Target sequence (P16581 whole entry, looked up): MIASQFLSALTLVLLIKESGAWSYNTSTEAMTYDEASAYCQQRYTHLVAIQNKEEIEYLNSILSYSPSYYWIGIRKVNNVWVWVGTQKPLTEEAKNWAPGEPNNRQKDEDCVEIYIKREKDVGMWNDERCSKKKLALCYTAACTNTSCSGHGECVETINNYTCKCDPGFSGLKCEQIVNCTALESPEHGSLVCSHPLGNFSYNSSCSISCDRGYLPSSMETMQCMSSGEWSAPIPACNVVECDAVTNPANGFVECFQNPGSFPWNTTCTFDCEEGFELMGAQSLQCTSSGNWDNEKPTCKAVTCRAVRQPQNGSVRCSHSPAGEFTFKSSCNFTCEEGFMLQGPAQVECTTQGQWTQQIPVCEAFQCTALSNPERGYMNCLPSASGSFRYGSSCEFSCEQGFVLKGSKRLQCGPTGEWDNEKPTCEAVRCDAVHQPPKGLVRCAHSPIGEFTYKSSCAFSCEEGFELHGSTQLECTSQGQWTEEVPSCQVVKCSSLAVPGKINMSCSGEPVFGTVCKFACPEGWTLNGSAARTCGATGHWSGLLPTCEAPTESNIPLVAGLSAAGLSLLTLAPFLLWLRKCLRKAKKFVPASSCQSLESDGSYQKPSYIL
#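 material = human umbilical vein endothelial cells (HUVEC), E-selectin induction | quantity = 3,000 cells/well | medium = EGM-2 growth medium on 0.1% gelatin-coated wells | technique = immunofluorescence imaging | read-out basis = % PE-positive cells | control set = TNF-alpha positive control, DMSO neutral control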
# * = called active by the depositor; i = inactive; ? = inconclusive; . = not tested or not shown; [ ] = remark or other dose. An excerpt weighted towards active compounds, which were near 2.6% of everything screened.
SMILES,DENV2 CPE rescue,miR122 inh,F508del corr,ERAP1 HTS inh,GSIS activator,E-selectin induc
Cc1ccccc1-n1nc2c(c1NC(=O)c1cc3ccccc3oc1=O)CS(=O)(=O)C2,.,.,.,.,53.8*,.
Cc1cccc2sc(NNC(=O)C3COc4ccccc4O3)nc12 (stereo not drawn),4.0,0.6,-3.7,6.1,-5.5,-0.1
Cc1nn(C)c(C)c1S(=O)(=O)NCc1cccs1,.,109.3*,.,.,.,.
O=C(CCc1nnc(Cc2c[nH]c3ccccc23)o1)NCCC1CCCCO1 (stereo not drawn),54.2*,.,-0.5,-0.4,-5.3,1.3
C[C@@H]1CCCCO[C@@H](CN(C)CC2CC2)[C@@H](C)CN([C@H](C)CO)C(=O)c2cc(NC(=O)Cc3ccccc3)ccc2O1,-4.0,-1.2[16.7 µM],-0.1,4.1,-2.2,0.2
C[C@@H]1CN([C@@H](C)CO)C(=O)c2cc(/C=C/c3ccccc3)cnc2O[C@H]1CN(C)Cc1ccncc1,17.6,4.6[16.7 µM],0.7,4.5,-20.8,-0.1
Cc1cc(C)c2nc(NC(=O)c3ccc4c(=O)n5c(nc4c3)CCCCC5)sc2c1,-6.2,.,-0.9,8.9,-5.5,34.5*
CCC(=O)N1[C@H](CO)[C@H](c2ccccc2)C12CN(C(=O)Nc1ccccc1F)C2,27.1*,.,-3.2,-4.3,-5.9,0.1
Cc1noc(C)c1S(=O)(=O)N(C)C[C@H]1OCCCC[C@@H](C)Oc2ccc(NS(=O)(=O)c3cccs3)cc2C(=O)N([C@@H](C)CO)C[C@H]1C,-10.6,5.8[16.7 µM],-0.2,2.0,-1.7,0.3
O=C(NCC[C@@H]1CC[C@@H](NS(=O)(=O)c2ccc(Cl)cc2)[C@H](CO)O1)c1ccccc1F,-4.0,.,-0.7,-0.5,3.4,-0.5
COc1ccccc1S(=O)(=O)N[C@H]1C=C[C@@H](CC(=O)NCc2cccc(F)c2)O[C@H]1CO,23.4*,.,0.8,1.0,7.9,-0.1
C#CCOCCOCCOCCNc1nc(N2CCN(C(=O)Cn3cc(CC(C)O)nn3)CC2)nc(N2CCN(C(=O)[C@H]([C@@H](C)O)n3cc(CCCCN)nn3)CC2)n1 (stereo partly drawn),-8.8,2.4,0.4,7.3,-2.3,-0.1
O=C(CSc1nc2ccccc2c(=O)n1-c1ccccc1)NCC1CCCO1 (stereo not drawn),0.5,0.2,0.2,82.0*,11.6,.
COC(=O)C(Cc1ccccc1)NC(=O)c1ccc(C)cc1 (stereo not drawn),0.8,.,2.2,-2.0,-2.1,.
O=C(c1ccc(S(=O)(=O)Nc2ccccc2Cl)cc1)N1CCOCC1,.,.,-4.6,-0.9,19.6,-0.1
CC1(C(=O)NS(=O)(=O)c2ccc(C#N)cc2)CCN1C(=O)C1(c2ccccc2)CCCC1 (stereo not drawn),6.0,4.1,2.0,3.4,98.8*,-0.2
Cc1ccn2cc(CNS(=O)(=O)c3ccc4ccccc4c3)nc2c1,-1.5,.,0.3,1.5,16.5,.
O=C(C[C@H]1C[C@H]2c3cc(NS(=O)(=O)c4ccc(F)cc4)ccc3O[C@H]2[C@@H](CO)O1)NCc1ccc(Oc2ccccc2)cc1,0.6,6.8[16.7 µM],-8.7,-0.2,-0.6,1.6
Cc1ccc2nc3c(cc(C(=O)NCc4ccco4)c(=N)n3C3CCCC3)c(=O)n2c1,-1.4,-3.5,3.9,-90.0,14.6,.
COc1ccc(NC(=O)Nc2cccc3c2O[C@@H](CN(C)C(=O)NC2CCCCC2)[C@H](C)CN([C@@H](C)CO)C3=O)cc1,-0.5,-6.2[16.7 µM],-0.1,-1.0,-5.0,2.0
C/C(=N/NC(=O)c1ccc(Br)o1)c1ccncc1,.,-4.4,.,.,66.7*,-0.7
C/C=C/c1ccc([C@H]2[C@@H](CO)N3C(=O)CN(S(=O)(=O)c4cccc(F)c4)C[C@@H]23)cc1,43.1*,.,-1.7,0.0,-14.8,-0.7
COc1cccc(CNC(=O)C[C@H]2C=C[C@H](NC(=O)C3CCOCC3)[C@@H](CO)O2)c1,20.8*,.,1.3,-1.1,-2.6,0.0
Cc1ccc(NC(=O)C(OC(=O)c2ccc(F)cc2)c2ccccc2)cc1Cl (stereo not drawn),2.0,137.2*,.,-0.8,23.6,0.0
CC(C)CC#Cc1ccc2c(c1)O[C@H](CN(C)C(=O)Nc1ccccc1F)[C@H](C)CN([C@H](C)CO)S2(=O)=O,32.3*,25.9[16.7 µM],4.4,-0.1,-9.3,0.4
SMILES,DENV2 CPE rescue,miR122 inh,F508del corr,ERAP1 HTS inh,GSIS activator,E-selectin induc
Cc1ccc(NC(=O)[C@@H](Cc2ccccc2)NC(=O)[C@H]2O[C@@H](n3ccc(=O)[nH]c3=O)[C@H](O)[C@@H]2O)cc1C,-2.9,.,-0.8,0.1,51.4*,?
CC(=O)NC[C@H]1[C@@H](c2ccc(-c3cccnc3)cc2)[C@@H](CO)N1C(=O)C1CC1,-15.4,7.1[16.7 µM],-1.0,-1.9,12.0,0.0
OC1CCCN(c2c3c(nc4cc(-c5cccc(Cl)c5)nn24)CCC3)C1 (stereo not drawn),.,-6.7,.,.,14.4,.
Cc1cc(C(=O)Nc2cccc3c2O[C@@H](CN(C)Cc2ccccc2)[C@H](C)CN([C@@H](C)CO)C3=O)n(C)n1,-5.3,-7.9[16.7 µM],0.0,1.9,15.9,0.1
NCC[C@H]1CC[C@@H](NC(=O)CCN2CCCCC2)[C@H](CO)O1,2.0,.,-0.4,-0.7,-2.1,0.2
COc1cc(S(=O)(=O)NC2CC(C)(C)NC(C)(C)C2)c(OC)cc1Cl,-0.1,2.0,-0.5,6.8,12.2,0.4
O=S(=O)([O-])CCC[n+]1ccc(Oc2ccccc2)cc1,-1.7,6.7,-1.6,49.9*,11.3,-0.1
O=C(C[C@H]1CC[C@H](NC(=O)Nc2ccccc2F)[C@@H](CO)O1)NCc1ccc(F)cc1,-1.6,.,0.2,-3.4,-3.3,1.2
CO[C@@H]1CN(C)C(=O)c2cc(NC(=O)CC(F)(F)F)ccc2OC[C@@H](C)N(C(=O)C2CCOCC2)C[C@H]1C,.,7.6[16.7 µM],0.5,.,10.0,-0.3
COc1ccc2c3c([nH]c2c1)[C@@H](CO)N(C(=O)c1ccccc1)CC31CCN(C)CC1,31.0*,.,-1.0,-0.5,-0.7,-0.2
Cn1c(SCC(=O)c2cc3ccccc3o2)nnc1-c1ccccc1,66.8*,14.7,-2.1,5.5,-1.5,15.8
Cc1ccccc1-c1ccc([C@H]2[C@H](CO)N3C(=O)CN(C(=O)c4ccncc4)C[C@@H]23)cc1,-2.2,.,-0.5,-0.4,5.2,0.3
C[C@H]1CN([C@@H](C)CO)C(=O)Cc2cc(NC(=O)Nc3ccccc3)ccc2O[C@H]1CN(C)C(=O)Nc1ccccc1,0.9,7.5[16.7 µM],-2.5,-0.1,-9.7,0.7
O=C(c1cccnc1)N1CC2(C1)[C@H](c1ccccc1)[C@H](CO)N2C(=O)C1CCC1,44.3*,.,2.9,-2.6,12.8,-0.2
CC(C)C#Cc1ccc([C@H]2[C@@H](CO)N3C(=O)CN(C(=O)NC4CCCCC4)C[C@@H]23)cc1,-1.4,.,3.9,-0.5,-16.9,0.9
Cc1ccc(C)c(NC(=O)CSc2nnc(CSc3nc(C)cc(C)n3)n2Cc2ccco2)c1,.,118.7*,.,.,.,.
CNC[C@@H]1OCCCC[C@H](C)Oc2ccc(NS(=O)(=O)c3c(C)noc3C)cc2C(=O)N([C@@H](C)CO)C[C@@H]1C,131.7*,6.7[16.7 µM],-2.0,.,0.4,-0.2
CCCC(NC(=O)C(C)Sc1nnnn1C1CC1)c1ccccc1 (stereo not drawn),90.3*,2.8,-3.9,4.8,4.7,-1.9
Cc1cccc(OCC(=O)Nc2ccc(NC(=O)c3ccco3)cc2)c1,-2.0,.,-1.2,-3.4,74.9*,.
Cc1c(NC(=O)C(C)OC(=O)c2nc(Cl)ccc2Cl)c(=O)n(-c2ccccc2)n1C (stereo not drawn),-6.1,.,-2.0,15.1,-0.5,0.5
